Only some compounds are listed: those with a hit (about 3.7% of all), similar ones and a draw of the others.
KCNQ1 inh = inhibitors of human KCNQ1 channel, primary screen, cell-based, thallium flux, high-throughput; Potassium voltage-gated channel subfamily KQT member 1 (Homo sapiens), P51787; B-score at 10 µM; hit rate 1.3% among 310,000; CHO-K1 KCNQ1, FluxOR thallium flux fluorescence; hits give high values;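 active = compounds whose thallium flux B-score, printed positive for inhibition, exceeds three library SD while starting fluorescence stays within three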;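 note: channel opened by potassium depolarization with thallium stimulus after 20 min compound exposure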
Kir21 inh = inhibitors of mouse Kir2.1 inward-rectifier potassium channel. AID 1672, 2009. Inward rectifier potassium channel 2 (Mus musculus), P35561. B-score at 10 µM. hit rate 0.85% among 310,000. HEK293-Kir2.1, FluxOR thallium flux fluorescence; hits give low values;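 active = fluorescence ratio B-score at or below minus 3 SD of library scores, with starting-brightness B-score within 2 SD, cut at about -4.2 in these data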;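 note: channel flux triggered by added potassium and thallium sulfate stimulus; B-score of peak minus minimum fluorescence over baseline after thallium stimulus; more negative B-score means stronger Kir2.1 block with less thallium influx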
KCNQ1 pot = potentiators or activators of KCNQ1 channel, primary screen, cell-based, thallium flux, high-throughput; Potassium voltage-gated channel subfamily KQT member 1 (Homo sapiens), P51787; CHO-K1 KCNQ1, thallium flux FluxOR fluorescence; hits give high values; B-score at 10 µM; hit rate 0.35% among 310,000; AID 2648, 2010;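 active = fluorescence ratio B-score, a plate-corrected score, at least three library SD, with initial intensity B-score within 5 SD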
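Test system: CHO-K1 cells stably expressing KCNQ1 / Medium: assay buffer / Also added: depolarizing K+/Tl+ stimulus, K2SO4 and Tl2SO4 each 12.5 mM in 5x stock / Incubation: 90 min dye loading and 20 min compound exposure, both at room temperature / Signal: thallium influx via FluxOR fluorescence, kinetic imaging / Evaluation: B score of baseline-normalized fluorescence ratio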
KCNK9 inh = KCNK9 potassium channel inhibitors, primary screen, HEK293 cells, thallium flux | FluxOR thallium flux fluorescence; hits give low values | hit rate 1.2% among 310,000 | AID 488922, 2010 | Potassium channel subfamily K member 9 (Homo sapiens), Q9NPC2 | B-score at 10 µM;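 active = ratio B-score over 3 SD below the library mean, with starting fluorescence within 5 SD of its mean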;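 note: negative B-score means less thallium flux so channel inhibition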
KCNK3 inh = human KCNK3 channel inhibitors, primary screen, CHO cells, FluxOR thallium flux, B-score; hit rate 0.84% among 340,000; FluxOR fluorescence; hits give low values; Potassium channel subfamily K member 3 (Homo sapiens), O14649; B-score at 10 µM;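 active = B-score under library mean minus 4 SD, starting fluorescence ratio at most library mean plus 5 SD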;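 note: more negative B-score means stronger inhibition of thallium flux through KCNK3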
hERG protect = hERG rescue from dofetilide block, primary screen, cell-based, CHO-hERG, FluxOR thallium flux, dofetilide IC70; activation (rescue from dofetilide block), less the hit threshold, % at 10 µM; dofetilide IC70 present; AID 1511, 2009; Voltage-gated inwardly rectifying potassium channel KCNH2 (Homo sapiens), Q12809; hit rate 0.51% among 310,000;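 active = activation above the mean of controls blocked by dofetilide plus 5 SD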;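 note: thallium influx through hERG after potassium depolarization seen as dye fluorescence rise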
Target sequence (Q12809 whole entry, looked up): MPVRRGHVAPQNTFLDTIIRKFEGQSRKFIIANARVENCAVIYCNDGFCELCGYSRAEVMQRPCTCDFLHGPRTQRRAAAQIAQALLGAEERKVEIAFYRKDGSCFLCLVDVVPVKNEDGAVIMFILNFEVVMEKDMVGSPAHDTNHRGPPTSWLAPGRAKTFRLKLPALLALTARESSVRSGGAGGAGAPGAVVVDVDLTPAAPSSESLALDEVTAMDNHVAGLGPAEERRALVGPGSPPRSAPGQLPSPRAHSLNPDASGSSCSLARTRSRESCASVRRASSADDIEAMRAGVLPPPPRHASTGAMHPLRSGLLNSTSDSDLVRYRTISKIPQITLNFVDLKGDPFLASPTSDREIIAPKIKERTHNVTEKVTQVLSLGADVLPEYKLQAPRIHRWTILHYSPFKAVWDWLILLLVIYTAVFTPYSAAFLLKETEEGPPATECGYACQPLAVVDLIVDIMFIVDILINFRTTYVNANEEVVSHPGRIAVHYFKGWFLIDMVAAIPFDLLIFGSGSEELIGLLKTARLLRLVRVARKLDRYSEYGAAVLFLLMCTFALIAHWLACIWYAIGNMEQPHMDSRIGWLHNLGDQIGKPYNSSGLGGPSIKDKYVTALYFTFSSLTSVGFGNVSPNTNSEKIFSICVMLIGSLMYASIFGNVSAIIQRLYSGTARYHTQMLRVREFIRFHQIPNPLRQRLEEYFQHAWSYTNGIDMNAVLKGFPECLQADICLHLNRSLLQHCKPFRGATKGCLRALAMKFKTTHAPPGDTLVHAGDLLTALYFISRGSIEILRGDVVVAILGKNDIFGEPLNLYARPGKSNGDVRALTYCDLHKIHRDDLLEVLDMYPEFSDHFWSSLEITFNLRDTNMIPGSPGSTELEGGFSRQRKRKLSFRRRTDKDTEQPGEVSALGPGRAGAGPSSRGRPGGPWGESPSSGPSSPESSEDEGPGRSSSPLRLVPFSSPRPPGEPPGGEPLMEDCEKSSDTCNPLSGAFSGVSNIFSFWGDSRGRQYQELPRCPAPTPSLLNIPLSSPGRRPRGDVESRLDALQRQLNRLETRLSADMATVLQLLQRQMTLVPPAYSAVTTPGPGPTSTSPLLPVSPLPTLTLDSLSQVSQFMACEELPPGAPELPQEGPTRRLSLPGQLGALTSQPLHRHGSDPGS
KCNK9 block conf = KCNK9 potassium channel inhibitors, confirmation, HEK293 cells, thallium flux, duplicate. shares compounds with KCNK9 inh. FluxOR thallium flux fluorescence. inhibition, % at 10 µM. hit rate 43% among 4,900. AID 492992, 2010;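 active = thallium signal inhibited by more than 5 SD of the compound-free buffer control wells, on both duplicate plates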
Kir2-1 spec = mouse Kir2.1 channel inhibition, confirmation, selectivity assay for KCNK9 modulator project, cell-based, HEK293, thallium flux; shares compounds with KCNK9 inh; Kir2.1 cells, FluxOR thallium flux fluorescence; inhibition, % at 10 µM; hit rate 4% among 4,900; AID 492993, 2010;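 active = thallium signal drop more than 5 SD beyond the mean of the no-compound control wells, seen in both duplicate plates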;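 note: signal is fluorescence rise after thallium addition divided by baseline fluorescence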
KCNK9 uninduced = thallium flux in non-induced HEK293 cells, confirmation, counter-screen for KCNK9 inhibitor project, cell-based, second counter screen, non-induced KCNK9-HEK293. hit rate 40% among 4,900. FluxOR thallium flux. shares compounds with KCNK9 inh. inhibition, % at 10 µM;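 active = thallium signal drop beyond 5 SD of the untreated control mean, on both duplicate plates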
KCNK3 inh conf = retest of human KCNK3 channel inhibitors, confirmation, CHO cells, FluxOR thallium flux, triplicate; AID 651638, 2012; FluxOR fluorescence; 0% buffer, 100% carvedilol maximal block; ratio percent of control, % at 10 µM; hit rate 99% among 2,400; shares compounds with KCNK3 inh;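 active = ratio percent of control, averaged over triplicates, above buffer control mean plus 5 SD, cut at about 64% in these data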;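 note: ratio is the fluorescence rise from min to max over baseline after thallium stimulus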
KCNK3 uninduced = thallium flux inhibition in non-induced cells, primary screen, counter-screen for KCNK3 inhibitor project, cell-based, non-induced KCNK3 line, FluxOR thallium, triplicate | shares compounds with KCNK3 inh | hit rate 40% among 2,400 | thallium flux ratio (lower = more inhibition) at 10 µM | non-induced KCNK3 parental cells; hits give low values;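 active = thallium flux ratio, averaged over three wells, more than 5 SD below the buffer control mean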;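 note: host cells are CHO cells without KCNK3 induction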
Numbers stand for hits; n = inactive; x = not tested or not shown.

SMILES | KCNQ1 inh | Kir21 inh | KCNQ1 pot | KCNK9 inh | KCNK3 inh | hERG protect | KCNK9 block conf | Kir2-1 spec | KCNK9 uninduced | KCNK3 inh conf | KCNK3 uninduced
O=C(Nc1nc(-c2ccccc2)cs1)c1ccco1 | n | n | n | n | n | n | x | x | x | x | x
Cc1ccsc1CN(C)CC(=O)Nc1ccc([N+](=O)[O-])cc1Cl | n | n | n | -21 | -9.5 | n | 64% | n | 48% | 135 | 0.13
CC(C)c1ccc(OCC(=O)N2CCc3ccccc3C2)cc1 | n | n | n | n | n | n | n | n | n | x | x
Cc1cc(C(=O)NCCc2ccccc2)c2cc(F)ccc2n1 | n | n | n | n | n | n | x | x | x | x | x
Cc1cc2cccc(C)c2nc1SCC(=O)NC1CCCCC1 | n | n | n | -12.3 | -9.5 | n | n | n | n | 92.3 | n
N/C(Cc1ccc([N+](=O)[O-])cc1)=N\OC(=O)C(c1ccccc1)c1ccccc1 | n | n | n | -10 | -9.6 | n | 34% | n | 40% | 126 | n
CCN1C(=O)c2cccc3c(NC(=O)c4ccccc4)ccc1c23 | n | n | n | n | n | n | x | x | x | x | x
COc1ccc2[nH]c(C)c(CCN(Cc3cccs3)C(=S)Nc3ccccc3)c2c1 | n | n | n | -11.1 | -12.6 | n | 37.5% | n | 34.5% | 130.0 | 0.134
S=C(Nc1ccccc1Cl)N(CCN1CCCCC1)Cc1ccco1 | n | n | n | n | n | n | x | x | x | x | x
CCOC(=O)/C(=C\Nc1ccc(OC(F)(F)F)cc1)Sc1ncc(C(F)(F)F)cc1Cl | n | n | n | n | n | n | n | n | n | x | x
O=C(Nc1ccc(Cl)cn1)c1ccccc1SCc1ccccc1 | n | n | n | -15 | -11 | n | 78% | n | 47% | 128 | 0.15
Cc1ccccc1C(=O)Oc1ccc(Cl)cc1C(=S)N1CCOCC1 | n | n | n | -12 | -9.3 | n | 56% | n | 32% | 114 | 0.16
COc1cccc(NC(=S)N(CCc2c(C)[nH]c3ccc(C)cc23)Cc2cccs2)c1 | n | n | n | -14 | -11 | n | 42% | n | 43% | 90 | 0.14
C=CCNc1nc(-c2c(C)nc3sccn23)cs1 | n | n | n | n | n | n | x | x | x | x | x
CCOc1ccc(N2CC(C(=O)NCC(=O)Nc3ccc(F)c(F)c3F)CC2=O)cc1 (stereo unspecified) | x | x | x | x | n | x | x | x | x | x | x
COC(=O)c1ccc(C(=O)OC)c(NC(=O)C2CCCO2)c1 (stereo unspecified) | n | n | n | n | n | n | x | x | x | x | x
Cc1cccc(C)c1OCC(=O)Nc1oc(-c2ccccc2)c(-c2ccccc2)c1C#N | n | n | n | -17 | n | n | 32% | n | 24% | 119 | 0.15
COc1ccc(NC(=S)N2CCN(C/C=C/c3ccccc3)CC2)c(OC)c1 | n | n | n | n | n | n | x | x | x | x | x
CCOc1ccccc1NC(=O)CN(C)S(=O)(=O)c1ccc(OC)c(C)c1 | n | n | n | -15 | n | n | 50.0% | n | n | 94.7 | n
Cc1ccc(CN2CCN(/N=C\C=C\c3ccccc3)CC2)cc1 | n | n | n | n | n | n | n | n | n | x | x
Cc1ccc(NC(=O)CSc2n[nH]c(C)c2[N+](=O)[O-])cc1 | n | n | n | n | n | n | x | x | x | x | x
Cc1ccc(NC(=O)CN(Cc2ccco2)Cc2ccccc2O)cc1C | 6 | n | n | -15 | -12 | n | 72% | n | 42% | 134 | 0.15
C=CCN(C(=O)c1oc2c(Cl)cc(C)cc2c1C)C1CCS(=O)(=O)C1 (stereo unspecified) | n | n | n | n | n | n | n | n | n | x | x
COCCCn1c(=S)[nH]c2ncccc2c1=O | n | n | n | n | n | n | x | x | x | x | x
Cc1nn(S(=O)(=O)c2cccs2)c(C)c1Sc1ccc([N+](=O)[O-])cc1 | n | n | n | -11.1 | -11.9 | n | 54.5% | n | 27.5% | 119.7 | 0.156
SMILES | KCNQ1 inh | Kir21 inh | KCNQ1 pot | KCNK9 inh | KCNK3 inh | hERG protect | KCNK9 block conf | Kir2-1 spec | KCNK9 uninduced | KCNK3 inh conf | KCNK3 uninduced
O=c1c(-c2ccccc2)c(O)c2ccccc2n1-c1ccccc1 | n | n | n | n | n | n | x | x | x | x | x
COCCNC(C(=O)Nc1cc(Cl)cc(Cl)c1)c1ccccc1 (stereo unspecified) | n | n | n | -12 | -9.2 | n | 44% | n | 40% | 103 | n
COc1ccccc1CNC(=S)NCCc1ccccc1 | n | n | n | n | n | n | x | x | x | x | x
CCN(CC)C(=O)CSc1nc2sc3c(c2c(=O)n1-c1ccc(C)cc1)CC(C)(C)SC3 | n | n | n | n | -17.3 | n | n | n | 25.5% | 120.7 | 0.14
CSc1ccccc1OCc1cc(C(=O)N2CCc3c(Cl)cccc3C2)no1 | n | n | n | n | n | n | n | n | n | x | x
COC(=O)C1=C(C)NC(C)=C(C(=O)OC)C1c1ccc(-c2cc(Cl)ccc2Cl)o1 | n | n | n | -9.5 | -9.7 | n | 38% | n | 40% | 127 | n
Clc1ccc(-c2nc3cnccn3c2Nc2ccc3c(c2)OCO3)cc1 | n | n | n | -11.6 | -9.74 | n | 60.0% | n | 24.5% | 105.0 | n
COc1cc(Cl)ccc1OCc1cc(C(=O)N2C[C@H]3CC[C@H]2C3)no1 | n | n | n | n | n | n | x | x | x | x | x
